Holding throughout (assay type): functional
Conditions in all cases: read-out: MEC

The subject of one test is Staphylococcus aureus. The test is described as follows: Antimicrobial activity against Staphylococcus aureus after 16 hrs by microtiter plate assay. The essentials:
(§1)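 Broth microdilution in YPAD medium (1% yeast extract, 2% peptone, 2% dextrose, 40 μg/mL adenine). Wells were scored visually after 16 h. Clear wells were plated on YPAD agar for 16 h at room temperature; regrowth meant bacteriostatic, none meant bactericidal.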

For test [1], the system named is Staphylococcus epidermidis. The test is described as follows: Antimicrobial activity against Staphylococcus epidermidis after 16 hrs by microtiter plate assay. Summed up:
as §1

The next test relates to Salmonella enterica. The test is described as follows: Antimicrobial activity against Salmonella enterica after 16 hrs by microtiter plate assay. The essentials:
as §1

In another test the test system is Shigella sonnei. The test is described as follows: Antimicrobial activity against Shigella sonnei after 16 hrs by microtiter plate assay by microtiter plate assay. Summed up: as §1
The test system of a further test is Escherichia coli. The test is described as follows: Antimicrobial activity against Escherichia coli after 16 hrs by microtiter plate assay. Summed up:
as §1

Another test deals with Klebsiella aerogenes. The test is described as follows: Antimicrobial activity against Enterobacter aerogenes after 16 hrs by microtiter plate assay. The essentials:
as §1

The test system of the next test is Listeria monocytogenes. The test is described as follows: Antimicrobial activity against Listeria monocytogenes after 16 hrs by microtiter plate assay. Summed up: as §1
A further test deals with Enterococcus. The test is described as follows: Antimicrobial activity against Enterococcus after 16 hrs by microtiter plate assay. The essentials:
as §1

From ChEMBL document CHEMBL1155564, “New antimicrobial flavanones from Physena madagascariensis” (2000) come the findings set out here.

Turning to `C=C(C)CC[C@H](Cc1c(O)cc(O)c2c1O[C@H](c1ccc(O)cc1O)CC2=O)C(=C)C` [REMANGIFLAVANONE B], the minimal effective concentration in the test with Staphylococcus aureus amounted to 1.8 µg/mL; in test [1] it was 1.8 µg/mL; in the test with Salmonella enterica, 125 µg/mL; with Shigella sonnei, 125 µg/mL; in the test with Escherichia coli, 125 µg/mL; with Klebsiella aerogenes, 125 µg/mL. Also, the minimal effective concentration in the test on Listeria monocytogenes is 1.8 µg/mL; in the test on Enterococcus, 7.5 µg/mL.
For `C=C(C)CC[C@H](Cc1c(O)cc(O)c2c1O[C@H](c1ccc(O)cc1)CC2=O)C(=C)C` [REMANGIFLAVANONE A], the minimal effective concentration with Staphylococcus aureus came to 3.75 µg/mL; in test [1], 1.8 µg/mL; with Salmonella enterica, 125 µg/mL; in the test with Shigella sonnei it was 125 µg/mL; with Escherichia coli, 125 µg/mL; with Klebsiella aerogenes, 125 µg/mL. Besides, the results for the minimal effective concentration in the test on Listeria monocytogenes and in the test with Enterococcus were 125 µg/mL and 7.5 µg/mL, respectively.
